Active and inactive are the calls of the source. The calls are words filed in the database; no cut-off is given here.
Tests used:
[1] = target: T1, D-3-phosphoglycerate dehydrogenase (Homo sapiens, UniProt O43175); assay: Inhibition of PHGDH (unknown origin) using 11 nM of PHGDH and 3-PG as substrate incubated for 20 mins in presence of NAD+, PSAT1, PSPH by diaphorase and resazurin dye based fluorescence assay
T1 sequence (O43175 whole entry): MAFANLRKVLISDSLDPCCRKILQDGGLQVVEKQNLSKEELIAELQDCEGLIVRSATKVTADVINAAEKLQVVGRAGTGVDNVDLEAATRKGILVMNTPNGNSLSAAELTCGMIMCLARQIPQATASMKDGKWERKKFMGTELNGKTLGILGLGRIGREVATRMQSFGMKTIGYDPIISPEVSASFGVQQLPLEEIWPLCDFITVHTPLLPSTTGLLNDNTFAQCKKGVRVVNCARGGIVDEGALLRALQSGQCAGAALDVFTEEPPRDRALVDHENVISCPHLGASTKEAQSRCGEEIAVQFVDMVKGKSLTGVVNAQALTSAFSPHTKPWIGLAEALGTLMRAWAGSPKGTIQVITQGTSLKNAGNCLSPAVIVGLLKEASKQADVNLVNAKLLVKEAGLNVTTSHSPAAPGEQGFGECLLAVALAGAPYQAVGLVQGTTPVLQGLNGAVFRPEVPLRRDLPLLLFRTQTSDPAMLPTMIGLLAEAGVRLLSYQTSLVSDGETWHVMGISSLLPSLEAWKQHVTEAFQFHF

[2] = target: T2, D-3-phosphoglycerate dehydrogenase (Homo sapiens) (UniProt O43175); assay: Inhibition of PHGDH-mediated serine synthesis in human Carney cells in serine free medium at 10 uM preincubated for 1 hr followed by 13C6 labelled glucose addition and measured after 2 hrs by LC/MS analysis based 13C6-Glucose tracing assay relative control; type: cell-based
T2 sequence (whole entry): T1 sequence (O43175 whole entry)
Outline: (§1)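 Carney cells were pretreated with inhibitor for 1 h in the presence of 12C3-serine, then washed. They were labelled with 13C6-glucose medium for 2 h with inhibitor still present. 13C incorporation into serine was read by LC-MS; 3-PG and pyruvate labelling were also monitored.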

[3] = target: T2, D-3-phosphoglycerate dehydrogenase (Homo sapiens); assay: Inhibition of PHGDH-mediated serine synthesis in human Carney cells in serine free medium at 40 uM preincubated for 1 hr followed by 13C6 labelled glucose addition and measured after 2 hrs by LC/MS analysis based 13C6-Glucose tracing assay relative control; type: cell-based; outline: as §1
[4] = target: T2, D-3-phosphoglycerate dehydrogenase (Homo sapiens); assay: Inhibition of PHGDH-mediated serine synthesis in human Carney cells in serine free medium preincubated for 1 hr followed by 13C6 labelled glucose addition and measured after 2 hrs by LC/MS analysis based 13C6-Glucose tracing assay relative control; type: cell-based; outline: as §1
[5] = target: T2, D-3-phosphoglycerate dehydrogenase (Homo sapiens); assay: Inhibition of PHGDH-mediated serine synthesis in human Carney cells in serine free medium at 1 to 40 uM preincubated for […] followed by 13C6 labelled glucose addition and measured after 2 hrs by LC/MS analysis based 13C6-Glucose tracing assay relative control; type: cell-based
[6] = Effect on 3-PG level in human Carney cells in serine free medium assessed as 13C-labeling of 3-PG at 1 to 40 uM preincubated for 1 hr followed by 13C6 labelled glucose addition and measured after 2 hrs by LC/MS analysis; type: ADME, cell-based
Outline: (§2)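 Carney cells were pretreated with inhibitor for 1 h in the presence of 12C3-serine, then washed. They were labeled with 13C6-glucose medium for 2 h with inhibitor still present. Label incorporation into 3-PG and pyruvate was measured by LC-MS, alongside serine labeling as the pathway read-out.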

[7] = Effect on pyruvate level in human Carney cells in serine free medium assessed as 13C-labeling of pyruvate at 1 to 40 uM preincubated for 1 hr followed by 13C6 labelled glucose addition and measured after 2 hrs by LC/MS analysis; type: ADME, cell-based; outline: as §2
[8] = target: Isocitrate dehydrogenase [NADP] cytoplasmic (Homo sapiens, UniProt O75874); assay: Inhibition of recombinant human IDH1 expressed in Escherichia coli using isocitrate as substrate incubated for 30 mins followed by substrate addition
[9] = target: T3, Malate dehydrogenase, cytoplasmic (Homo sapiens, UniProt P40925); assay: Inhibition of recombinant human MDH1 expressed in Escherichia coli using malate as substrate incubated for 30 mins followed by substrate addition
T3 sequence (P40925 whole entry): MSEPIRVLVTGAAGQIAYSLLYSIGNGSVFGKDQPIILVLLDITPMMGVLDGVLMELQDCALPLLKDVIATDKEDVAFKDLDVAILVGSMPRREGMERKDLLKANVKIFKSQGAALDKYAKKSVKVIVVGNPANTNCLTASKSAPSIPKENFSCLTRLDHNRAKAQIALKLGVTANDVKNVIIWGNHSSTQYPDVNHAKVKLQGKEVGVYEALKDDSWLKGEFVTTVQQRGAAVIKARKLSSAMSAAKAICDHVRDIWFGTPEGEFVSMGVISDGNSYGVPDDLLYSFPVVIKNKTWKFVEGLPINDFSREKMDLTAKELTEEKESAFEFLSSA

[10] = organism: Homo sapiens; assay: Antiproliferative activity against human Carney cells in serine free medium at 2 uM with media and test compound change for every 2 days and measured every 6 hrs by automated microscopic method; type: functional, cell-based
[11] = Effect on 3-PG level in human Carney cells in serine free medium assessed as 13C-labeling of 3-PG at 0.1 to 20 uM preincubated for 1 hr followed by 13C6 labelled glucose addition and measured after 2 hrs by LC/MS analysis; type: ADME, cell-based; outline: as §2
[12] = Effect on pyruvate level in human Carney cells in serine free medium assessed as 13C-labeling of pyruvate at 0.1 to 20 uM preincubated for 1 hr followed by 13C6 labelled glucose addition and measured after 2 hrs by LC/MS analysis; type: ADME, cell-based; outline: as §2
[13] = target: L-lactate dehydrogenase A chain (Homo sapiens, UniProt P00338); assay: Inhibition of recombinant human LDHA expressed in Escherichia coli using lactate as substrate incubated for 30 mins followed by substrate addition
[14] = target: T2, D-3-phosphoglycerate dehydrogenase (Homo sapiens); assay: Inhibition of PHGDH-mediated serine synthesis in human Carney cells in serine free medium up to 40 uM preincubated for 1 hr followed by 13C6 labelled glucose addition and measured after 2 hrs by LC/MS analysis based 13C6-Glucose tracing assay; type: cell-based; outline: as §1
[15] = target: T2, D-3-phosphoglycerate dehydrogenase (Homo sapiens); assay: Mixed type inhibition of PHGDH (unknown origin) assessed as decrease in substrate Vmax 3-PG as substrate incubated for 20 mins in presence of , PSAT1, PSPH and varying NAD+ by diaphorase and resazurin dye based fluorescence assay
[16] = target: T2, D-3-phosphoglycerate dehydrogenase (Homo sapiens); assay: Mixed type inhibition of PHGDH (unknown origin) assessed as rightward shift in substrate Km using 3-PG as substrate incubated for 20 mins in presence of , PSAT1, PSPH and varying NAD+ by diaphorase and resazurin dye based fluorescence assay
[17] = target: T1, D-3-phosphoglycerate dehydrogenase; assay: Inhibition of PHGDH (unknown origin) using 140 nM of PHGDH and 3-PG as substrate incubated for 20 mins in presence of NAD+, PSAT1, PSPH by diaphorase and resazurin dye based fluorescence assay
[18] = target: T2, D-3-phosphoglycerate dehydrogenase (Homo sapiens); assay: Inhibition of PHGDH-mediated serine synthesis in human Carney cells in serine free medium at uM preincubated for 1 hr followed by 13C6 labelled glucose addition and measured after 2 hrs by LC/MS analysis based 13C6-Glucose tracing assay relative control; type: cell-based; details: concentration not given here; outline: as §1
[19] = target: T2, D-3-phosphoglycerate dehydrogenase (Homo sapiens); assay: Inhibition of PHGDH-mediated serine synthesis in human Carney cells in serine free medium at 1 uM preincubated for 1 hr followed by 13C6 labelled glucose addition and measured after 2 hrs by LC/MS analysis based 13C6-Glucose tracing assay relative control; type: cell-based; outline: as §1
[20] = Effect on 3-PG level in human Carney cells in serine free medium assessed as 13C-labeling of 3-PG at 0.1 to 10 uM preincubated for 1 hr followed by 13C6 labelled glucose addition and measured after 2 hrs by LC/MS analysis; type: ADME, cell-based; outline: as §2
[21] = Effect on pyruvate level in human Carney cells in serine free medium assessed as 13C-labeling of pyruvate at 0.1 to 10 uM preincubated for 1 hr followed by 13C6 labelled glucose addition and measured after 2 hrs by LC/MS analysis; type: ADME, cell-based; outline: as §2
[22] = in vitro; details: PAMPA, pH 5
[23] = Lipophilicity, log D of the compound at pH 7.4 by HPLC analysis; type: physicochemical; details: buffer
[24] = Apparent permeability across apical to basolateral side in MDCK cells overexpressing MDR1; type: ADME, cell-based, Canis lupus familiaris; details: dog
[25] = Efflux ratio of apparent permeability across basolateral to apical over apical to basolateral side in MDCK cells overexpressing MDR1; type: ADME, cell-based, Canis lupus familiaris; details: dog
[26] = target: T1, D-3-phosphoglycerate dehydrogenase; assay: Inhibition of PHGDH (unknown origin)

Chain of Isocitrate dehydrogenase [NADP] cytoplasmic (O75874 whole entry): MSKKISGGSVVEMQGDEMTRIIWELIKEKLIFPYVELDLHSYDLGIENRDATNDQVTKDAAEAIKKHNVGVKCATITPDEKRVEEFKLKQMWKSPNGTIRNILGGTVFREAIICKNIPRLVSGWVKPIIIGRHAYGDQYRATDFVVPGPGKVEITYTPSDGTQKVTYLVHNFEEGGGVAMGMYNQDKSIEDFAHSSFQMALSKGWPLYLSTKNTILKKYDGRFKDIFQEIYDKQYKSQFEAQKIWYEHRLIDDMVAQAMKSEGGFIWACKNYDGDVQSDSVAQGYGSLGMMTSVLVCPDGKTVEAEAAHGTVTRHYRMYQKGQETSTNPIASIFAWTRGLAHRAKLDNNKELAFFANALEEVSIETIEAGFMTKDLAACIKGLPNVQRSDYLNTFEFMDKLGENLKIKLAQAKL

## Cn1c(C(=O)NC2(c3ccc(CC(=O)O)c(F)c3)COC2)cc2c(Cl)c(Cl)ccc21
[1]
  IC50: 34 nM

## Cn1c(C(=O)NC2(c3ccc(C(=O)O)cc3)COC2)cc2c(Cl)c(Cl)ccc21
[2]
  inhibition: 40%
[3]
  inhibition: 100%
[4]
  inhibition: Dose-dependent effect
[5]
  inhibition: Active
[6]
  Activity: Non-Toxic
[7]
  Activity: Non-Toxic

## Cn1c(C(=O)NC2(c3ccc(C(C(=O)O)c4cccnc4)cc3)COC2)cc2c(Cl)c(Cl)ccc21 (racemic)
[8]
  IC50: > 10000 nM
[9]
  IC50: > 10000 nM
[2]
  inhibition: 90%
[10]
  Activity: Active
[11]
  Activity: Non-Toxic
[12]
  Activity: Non-Toxic

## Cn1c(C(=O)NC2(c3ccc(C(CC(=O)O)c4cccnc4)cc3)COC2)cc2c(Cl)c(Cl)ccc21 (stereo not given)
[1]
  IC50: 25 nM

## O=C1NC[C@@H](COc2cc3[nH]c(C(=O)N[C@H](CO)c4ccc(C(=O)O)cc4)cc3cc2Cl)O1
[13]
  IC50: > 10000 nM
[8]
  IC50: > 10000 nM
[9]
  IC50: > 10000 nM
[14]
  inhibition: inactive
[15]
  inhibition: Active
[16]
  inhibition: Active
[6]
  Activity: Non-Toxic

## CC(=O)OC(C)OC(=O)C(c1ccc(C2(NC(=O)c3cc4c(Cl)c(Cl)ccc4n3C)COC2)cc1)c1cccnc1 (stereo not given)
[17]
  IC50: 1460 nM
[18]
  inhibition: 40%
[19]
  inhibition: < 100%
[10]
  Activity: Active
[20]
  Activity: Non-Toxic
[21]
  Activity: Non-Toxic

## COc1cc2c(cc1Cl)cc(C(=O)NC(CO)c1ccc(C(=O)O)cc1)n2C (stereo not given)
[17]
  IC50: 235 nM

## Cn1c(CNC2(c3ccc(C(=O)O)cc3)COC2)cc2c(Cl)c(Cl)ccc21
[17]
  IC50: 209000 nM

## CCOC(=O)C(c1ccc(C2(NC(=O)c3cc4c(Cl)c(Cl)ccc4n3C)COC2)cc1)c1cccnc1 (stereo not given)
[17]
  IC50: 1330 nM
[2]
  inhibition: 70%
[20]
  Activity: Non-Toxic
[21]
  Activity: Non-Toxic

## Cn1c(C(=O)NC2(c3ccc(CC(=O)NS(C)(=O)=O)cc3)COC2)cc2c(Cl)c(Cl)ccc21
[1]
  IC50: 439 nM

## Cn1c(C(=O)NC2(c3ccc(C(=O)O)c(F)c3)COC2)cc2c(Cl)c(Cl)ccc21
[1]
  IC50: 37 nM
[22]
  Papp at 10 µM: 15.2 ×10⁻⁶ cm/s

## Cn1c(C(=O)NC2(c3ccc([C@@H](O)c4cccnc4)cc3)COC2)cc2c(Cl)c(Cl)ccc21
[17]
  IC50: 370 nM
[13]
  IC50: > 10000 nM
[8]
  IC50: > 10000 nM
[9]
  IC50: > 10000 nM

## Cn1c(C(=O)NC2(c3ccc(C(=O)O)nc3)COC2)cc2c(Cl)c(Cl)ccc21
[17]
  IC50: 22000 nM

## COc1cc2c(cc1Cl)cc(C(=O)N[C@H](C)c1ccc(C(=O)O)cc1)n2C
[17]
  IC50: 235 nM
[23]
  logD: 1.67
[24]
  Papp: 1.4 ×10⁻⁶ cm/s
[25]
  Ratio: 1.3

## Cn1c(C(=O)NC2(c3ccc([C@H](O)c4cccnc4)cc3)COC2)cc2c(Cl)c(Cl)ccc21
[17]
  IC50: 990 nM

## C#CSc1c(NC(=O)c2ccco2)sc(C(=O)OCC)c1C
[26]
  IC50: 33000 nM

## CONC(=O)Cc1ccc(C2(NC(=O)c3cc4c(Cl)c(Cl)ccc4n3C)COC2)cc1
[17]
  IC50: 287 nM

## Cn1c(C(=O)NC2(c3ccc(CO)cc3)COC2)cc2c(Cl)c(Cl)ccc21
[17]
  IC50: 1580 nM

## COc1cc2c(cc1Cl)cc(C(=O)NC(CN)c1ccc(C(=O)O)cc1)n2C (stereo not given)
[17]
  IC50: 23400 nM

Reference: ChEMBL document CHEMBL4346746, “Inhibition of 3-phosphoglycerate dehydrogenase (PHGDH) by indole amides abrogates de novo serine synthesis in cancer cells” (Bioorg Med Chem Lett, 2019)
